Measured values from ChEMBL document CHEMBL4402581, “Monohydrazone Based G-Quadruplex Selective Ligands Induce DNA Damage and Genome Instability in Human Cancer Cells” (J Med Chem, 2020).
pIC50: −log10 of the molar value. Active and inactive are the calls of the source. The rule behind the calls is not given here.

Legend:
Quadruplex DNA [1] = assay: Stabilization of c-Myc G4 quadruplex DNA assessed as change in melting temperature at 10 mol.equiv by circular dichroism melting assay; assay type: nucleic-acid assay
In short: (§1)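 CD melting from 20 to 100 °C at 1 °C/min, monitored at 264 nm (c-Kit1, c-Kit2, c-Myc, Tel23-p), 287 nm (Tel23-h) or 280 nm (hairpin). Ligand was at 10 mol equiv with folded DNA (15 μM G4, 30 μM hairpin). ΔTm is Tm with ligand minus Tm without, from curve fits, averaged over triplicates.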

Quadruplex DNA [2] = assay: Effect on human Tel23 G4 quadruplex DNA architecture at 10 mol.equiv by circular dichroism spectral analysis; assay type: nucleic-acid assay
In short: (§2)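 CD spectra of 15 μM G4s or 30 μM hairpin in 20 mM K phosphate pH 7.0 with 5 mM KCl, after annealing. Recorded at 20 °C over 230–360 nm, three scans averaged, buffer baseline subtracted. Ligand was added at 10 mol equiv to the folded DNA from a 10 mM DMSO stock.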

[3] = Stabilization of hairpin-duplex DNA assessed as change in melting temperature at 10 mol.equiv by circular dichroism melting assay; in short: as §1
Quadruplex DNA [4] = assay: Effect on c-Kit1 G4 quadruplex DNA architecture at 10 mol.equiv by circular dichroism spectral analysis; assay type: nucleic-acid assay; in short: as §2
Quadruplex DNA [5] = assay: Stabilization of c-Kit2 G4 quadruplex DNA assessed as change in melting temperature at 10 mol.equiv by circular dichroism melting assay; assay type: nucleic-acid assay; in short: as §1
Quadruplex DNA [6] = assay: Effect on c-Kit2 G4 quadruplex DNA architecture at 10 mol.equiv by circular dichroism spectral analysis; assay type: nucleic-acid assay; in short: as §2
Quadruplex DNA [7] = assay: Stabilization of human Tel23 G4 quadruplex DNA assessed as change in melting temperature at 10 mol.equiv by circular dichroism melting assay; assay type: nucleic-acid assay; in short: as §1
[8] = Effect on hairpin-duplex DNA architecture at 10 mol.equiv by circular dichroism spectral analysis; in short: as §2
Quadruplex DNA [9] = assay: Stabilization of c-Kit1 G4 quadruplex DNA assessed as change in melting temperature at 10 mol.equiv by circular dichroism melting assay; assay type: nucleic-acid assay; in short: as §1
Quadruplex DNA [10] = assay: Effect on parallel Tel23 G4 quadruplex DNA architecture at 10 mol.equiv by circular dichroism spectral analysis; assay type: nucleic-acid assay; in short: as §2
Quadruplex DNA [11] = assay: Effect on c-Myc G4 quadruplex DNA architecture at 10 mol.equiv by circular dichroism spectral analysis; assay type: nucleic-acid assay; in short: as §2
Quadruplex DNA [12] = assay: Stabilization of parallel Tel23 G4 quadruplex DNA assessed as change in melting temperature at 10 mol.equiv by circular dichroism melting assay; assay type: nucleic-acid assay; in short: as §1
Quadruplex DNA [13] = assay: Stabilization of G4 quadruplex DNA in human U2OS cells assessed as increase in number of G4 foci at 10 uM incubated for 24 hrs by immunofluorescence microscopy; assay type: cell-based
Quadruplex DNA [14] = assay: Stabilization of G4 quadruplex DNA in human U2OS cells assessed as TRF2 foci per cell at 10 uM incubated for 24 hrs by immunofluorescence microscopy (reference value: 15.8 +/- 2.6%); assay type: cell-based
Quadruplex DNA [15] = assay: Stabilization of G4 quadruplex DNA in human U2OS cells assessed as colocalization of TRF2/[…] foci at 10 uM incubated for 24 hrs by immunofluorescence microscopy (reference value: 18.4 +/- 2.81%); assay type: cell-based
U2OS [16] = assay: Induction of genome instability in human U2OS cells assessed as increase in micronuclei formation at 10 uM incubated for 24 hrs by immunofluorescence microscopy; assay type: functional, cell-based
In short: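 U2OS cells were treated for 24 h, fixed in 4% paraformaldehyde, permeabilized with 0.5% Triton X-100, and stained with DAPI. Micronuclei were counted per 100 cells.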

HeLa [17] = assay: Cytotoxicity against human HeLa cells assessed as reduction in cell viability incubated for 24 hrs followed by 48 hrs of recovery in drug free medium by MTT assay; assay type: functional, cell-based
In short: (§3)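 Cells grown in DMEM with 10% FBS and 1% glutamine at 37 °C, 5% CO2, and seeded 25 × 10^4 per well. Treatment began 24 h after seeding and lasted 1 or 24 h, followed by 48 h in drug-free medium. MTT was added for 1 h at 37 °C, then DMSO solubilization and absorbance at 595 nm. IC50 came from linear regression; two independent experiments, each in triplicate.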

U2OS [18] = assay: Induction of DNA damage in human U2OS cells assessed as increase in gammaH2AX phosphorylation at S139 at 10 uM incubated for 4 hrs by immunofluorescence microscopy; assay type: functional, cell-based
In short: (§4)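 U2OS cells were treated with 10 μM for 4 h, pre-extracted 3 min with CSK buffer containing 0.5% Triton X-100, and fixed in 2% paraformaldehyde. Co-stained 1 h for 53BP1 and γH2AX, with DAPI counterstain. Foci were counted per nucleus and normalized to the untreated mean, across three biological replicates.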

U2OS [19] = assay: Cytotoxicity against human U2OS cells assessed as reduction in cell viability incubated for 24 hrs followed by 48 hrs of recovery in drug-free medium by MTT assay; assay type: functional, cell-based; in short: as §3
U2OS [20] = assay: Induction of DNA damage in human U2OS cells assessed as increase in phosphorylated 53BPI foci colocalization with gammaH2AX foci at 10 uM incubated for 4 hrs by immunofluorescence microscopy; assay type: functional, cell-based; in short: as §4
HeLa [21] = assay: Cytotoxicity against human HeLa cells assessed as reduction in cell viability incubated for 1 hr followed by 48 hrs of recovery in drug free medium by MTT assay; assay type: functional, cell-based; in short: as §3
U2OS [22] = assay: Induction of DNA:RNA hybrid formation in human U2OS cells assessed as increase in R loop formation at 10 uM incubated for 60 mins by S9.6 immunofluorescence microscopy; assay type: functional, cell-based
In short: (§5)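 U2OS cells were treated at 10 μM for 5–60 min, 24 h after seeding, then fixed in cold methanol and permeabilized with acetone. Stained with S9.6 antibody and anti-nucleolin. The nucleolar signal was subtracted from total nuclear S9.6 fluorescence, and values were normalized to the untreated mean; two biological replicates.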

U2OS [23] = assay: Cytotoxicity against human U2OS cells assessed as reduction in cell viability incubated for 1 hr followed by 48 hrs of recovery in drug free medium by MTT assay; assay type: functional, cell-based; in short: as §3
U2OS [24] = assay: Induction of DNA:RNA hybrid formation in human U2OS cells assessed as increase in R loop formation at 10 uM incubated for 30 mins by S9.6 immunofluorescence microscopy; assay type: functional, cell-based; in short: as §5

| SMILES | Activity (Quadruplex DNA [1]) | Activity (Quadruplex DNA [2]) | ΔTm [3] [°C] | Activity (Quadruplex DNA [4]) | Activity (Quadruplex DNA [5]) | Activity (Quadruplex DNA [6]) | Activity (Quadruplex DNA [7]) | Activity [8] | Activity (Quadruplex DNA [9]) | Activity (Quadruplex DNA [10]) | Activity (Quadruplex DNA [11]) | Activity (Quadruplex DNA [12]) | also measured |
| --- | --- | --- | --- | --- | --- | --- | --- | --- | --- | --- | --- | --- | --- |
| Cc1cc2c(cc1O)/C(=C\c1cccc(/C=N/NC(=N)N)c1)C(=O)N2 | Active | inactive | > 2 | inactive | Active | inactive | Active | inactive | Active | inactive | inactive | Active | – |
| N=C(N)N/N=C/c1cccc(/C=C2/C(=O)Nc3c2ccc2ccccc32)c1 | Active | inactive | > 2 | inactive | Active | inactive | Active | inactive | Active | inactive | inactive | Active | – |
| O=C1Nc2c(ccc3ccccc23)/C1=C\c1cccc(/C=N/NC2=NCCN2)c1 | Active | inactive | > 2 | inactive | Active | inactive | Active | inactive | Active | inactive | inactive | Active | – |
| Nc1ccn2c(/C=N/NC3=NCCN3)c(-c3ccccc3)nc2n1 | Active | inactive | > 2 | inactive | Active | inactive | Active | inactive | Active | inactive | inactive | Active | – |
| N=C(N)N/N=C/c1cccc(/C=C2/C(=O)Nc3ccc(Cl)cc32)c1 | Active | inactive | > 2 | inactive | Active | inactive | Active | inactive | Active | inactive | inactive | Active | – |
| O=C1Nc2ccc(Cl)cc2/C1=C\c1cccc(/C=N/NC2=NCCN2)c1 | Active | inactive | > 2 | inactive | Active | inactive | Active | inactive | Active | inactive | inactive | Active | – |
| COc1cc2c(/C=N/NC(=N)N)c[nH]c2cc1C | Active | inactive | > 2 | inactive | Active | inactive | Active | inactive | Active | inactive | inactive | Active | – |
| CN(C)c1ccc(Nc2c3ccc(NC(=O)CCN4CCCC4)cc3nc3cc(NC(=O)CCN4CCCC4)ccc23)cc1 | – | – | – | – | – | – | – | – | – | – | – | – | Activity (Quadruplex DNA [13]): Active; Activity (Quadruplex DNA [14]): 19.1%; Activity (Quadruplex DNA [15]): 15.2% |
| COc1cc2c(/C=N/NC(=N)N)c(Cl)[nH]c2cc1C | Active | inactive | > 2 | inactive | Active | inactive | Active | inactive | Active | inactive | inactive | Active | – |
| Cc1cc2c(cc1O)/C(=C\c1cccc(/C=N/NC3=NCCN3)c1)C(=O)N2 | Active | inactive | – | inactive | Active | inactive | Active | inactive | Active | inactive | inactive | Active | Activity [3]: Active |
| COc1cc2c(/C=N/NC(=N)N)c(Cl)n(C)c2cc1C | Active | inactive | > 2 | inactive | Active | inactive | Active | inactive | Active | inactive | inactive | Active | – |
| N=C(N)N/N=C/c1c(Cl)n(C/C=C/c2ccccc2)c2ccccc12 | Active | inactive | – | inactive | Active | inactive | Active | inactive | Active | inactive | inactive | Active | Activity [3]: Active |
| N=C(N)N/N=C/c1cn(Cc2ccccc2)c2ccccc12 | Active | inactive | > 2 | inactive | Active | inactive | Active | inactive | Active | inactive | inactive | Active | – |
| N=C(N)N/N=C/c1cn(C/C=C/c2ccccc2)c2ccccc12 | Active | inactive | – | inactive | Active | inactive | Active | inactive | Active | inactive | inactive | Active | Activity [3]: Active |
| N=C(N)N/N=C/c1c(-c2ccccc2)nc2nc(N)ccn12 | inactive | inactive | – | inactive | inactive | inactive | inactive | inactive | inactive | inactive | inactive | inactive | Activity (U2OS [16]): Active; pIC50 (HeLa [17]): < 4.30; Activity (U2OS [18]): Active; pIC50 (U2OS [19]): < 4.30; Activity (U2OS [20]): Active; pIC50 (HeLa [21]): < 4.00; Activity [3]: inactive; Activity (Quadruplex DNA [13]): inactive; Activity (U2OS [22]): Active; pIC50 (U2OS [23]): < 4.00; Activity (Quadruplex DNA [14]): 15.3%; Activity (Quadruplex DNA [15]): 10.1%; Activity (U2OS [24]): Active |
